Experimental data: PubChem BioAssay AID489030 (Sanford-Burnham Center for Chemical Genomics, 2010)
Screen size: about 330,000 compounds; about 2,400 (0.73%) were called active. Rule for the calls: active = inhibition of at least 40% at 20 µM; inactive = the rest. The full list was thinned out, with actives kept by preference.

molecular target: Apoptotic protease-activating factor 1 (Homo sapiens) (UniProt O14727); experiment: blockers of Apaf-1-driven caspase-3 activation – biochemical, DEVD-Rh110 fluorescence, uHTS, primary screen (AID 489030); conditions: reconstituted apoptosome caspase-3 activity, at 20 µM, hits give high values;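 note: plate controls were DMSO wells for no effect and DEVD-CHO caspase inhibitor wells for full effect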
Sequence (O14727 whole entry, looked up): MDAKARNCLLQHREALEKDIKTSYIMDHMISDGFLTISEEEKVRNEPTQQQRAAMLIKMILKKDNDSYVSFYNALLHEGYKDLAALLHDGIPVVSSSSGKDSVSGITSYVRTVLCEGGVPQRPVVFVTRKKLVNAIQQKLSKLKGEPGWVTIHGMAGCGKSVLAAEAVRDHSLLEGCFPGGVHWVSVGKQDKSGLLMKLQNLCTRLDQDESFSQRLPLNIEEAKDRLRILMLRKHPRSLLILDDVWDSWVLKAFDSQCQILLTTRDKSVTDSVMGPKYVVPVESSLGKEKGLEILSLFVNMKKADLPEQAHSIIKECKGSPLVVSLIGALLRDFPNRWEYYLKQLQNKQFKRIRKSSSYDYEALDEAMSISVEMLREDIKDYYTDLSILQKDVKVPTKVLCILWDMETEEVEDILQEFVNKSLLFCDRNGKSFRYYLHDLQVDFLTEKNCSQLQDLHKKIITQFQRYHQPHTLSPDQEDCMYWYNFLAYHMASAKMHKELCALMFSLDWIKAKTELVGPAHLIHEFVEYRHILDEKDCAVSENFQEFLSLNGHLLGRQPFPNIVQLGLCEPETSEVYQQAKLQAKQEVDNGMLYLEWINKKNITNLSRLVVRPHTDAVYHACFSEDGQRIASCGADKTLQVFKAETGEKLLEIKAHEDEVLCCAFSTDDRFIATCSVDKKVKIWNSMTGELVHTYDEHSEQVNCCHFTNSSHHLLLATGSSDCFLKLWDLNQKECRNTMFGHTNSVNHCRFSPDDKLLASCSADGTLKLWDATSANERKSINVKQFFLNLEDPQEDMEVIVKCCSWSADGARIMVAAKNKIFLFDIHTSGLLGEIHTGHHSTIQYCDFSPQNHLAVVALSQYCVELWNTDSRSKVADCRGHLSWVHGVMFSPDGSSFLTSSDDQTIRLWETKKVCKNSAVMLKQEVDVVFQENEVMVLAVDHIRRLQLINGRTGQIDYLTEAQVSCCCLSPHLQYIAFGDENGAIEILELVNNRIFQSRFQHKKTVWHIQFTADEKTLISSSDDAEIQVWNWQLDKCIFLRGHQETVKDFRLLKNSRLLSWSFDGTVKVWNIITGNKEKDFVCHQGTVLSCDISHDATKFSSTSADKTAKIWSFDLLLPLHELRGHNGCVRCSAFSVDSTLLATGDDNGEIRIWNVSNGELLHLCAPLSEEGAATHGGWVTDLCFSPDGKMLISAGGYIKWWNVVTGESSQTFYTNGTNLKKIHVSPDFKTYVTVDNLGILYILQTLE
Procedure, shortened: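 Material: cell-free apoptosome with Apaf-1, procaspase-3 and caspase-9; Buffer or medium: Hepes pH 7.5 with detergent and BSA; Reagent: cytochrome c trigger plus (Z-DEVD)2-Rh110 caspase-3 substrate; Times: compound with Apaf-1, dATP, procaspase-3 30 min, then 50 min reaction, room temperature; Technique: Rh110 fluorescence intensity.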

inhibition, inactive:
COc1ccc(NC(=O)c2cccc3c2C(=O)N(CC2CCCO2)C3)cc1OC (stereo not drawn) 2.96%
CCCCc1nnc(NC(=O)CSc2nc(N)cc(=O)[nH]2)s1 20.3%
Cc1ccc2nc(N3C(=O)C(O)=C(C(=O)c4ccco4)C3c3cccc(O)c3)sc2c1 (stereo not drawn) 9.5%
COc1ccccc1C(=O)N1C(CC(=O)Nc2ccccc2C)C(=O)NC2CCCCC21 (stereo not drawn) -7.88%
CCN(CC)S(=O)(=O)c1cc([N+](=O)[O-])ccc1NNC(=O)Nc1ccccc1 7.25%
O=C(O)c1ccc(NC(=O)c2ccc(COc3ccc(Cl)cc3)o2)cc1 3.81%
C#CCOCCOCCOCCNc1nc(N2CCN(C(=O)[C@H](CCCN=C(N)N)n3cc(C(N)[C@@H](C)CC)nn3)CC2)nc(N2CCN(C(=O)[C@H](CO)n3cc([C@@H](N)C(C)C)nn3)CC2)n1 (stereo partly drawn) 1.97%
CC(NCc1ccccc1OC1CCCC1)c1ccccc1 (stereo not drawn) -12%
O=C(CS(=O)(=O)c1cn(Cc2cccc(F)c2)c2ccccc12)N1CCCCC1 18.4%
CN(C)/C=C(\C#N)C(=O)c1cccnc1Oc1ccc(F)cc1F -17.9%
COc1cc(NC(=O)CCS(=O)(=O)c2ccc3c(c2)oc(=O)n3C)cc(OC)c1 -0.825%
Cc1ccc(-c2nc(-c3cccnc3)sc2CC(=O)Nc2ccc(C)c(Cl)c2)cc1 19%
COC(=O)CCCCCN1C(=O)NC(c2ccc(-c3ccccc3)cc2)C(C(=O)OCc2ccccc2)=C1C (stereo not drawn) 19.3%
CCOc1ccc(NCCC(=O)c2ccc3c(c2)OCO3)cc1 4.39%
CC1(C)CC(=O)C2=C(C1)NCN(CCCN1CCOCC1)C2 4.48%
CCCNC(=O)Nc1ccccc1C(=O)Nc1ccc(OC)cc1 11.1%
COc1ccc(OC)c(C(c2nnnn2C(C)(C)C)N2CCc3ccccc3C2)c1 (stereo not drawn) 11.5%
Cc1nn(Cc2ccccc2)c2c1C(c1ccccc1)C(C#N)=C(N)O2 (stereo not drawn) 7.58%
COCCNC(=O)c1ccc(Cn2c(SCC(=O)NCC3CCCO3)nc3ccc(Br)cc3c2=O)cc1 (stereo not drawn) -13.8%
O=C(Nc1cccc(-c2cccc(Cl)c2)c1)C1CCN(C2CCC2)CC1 25.3%
CS(=O)(=O)N(CC(=O)N1CCN(c2ccc(F)cc2)CC1)C1CCCCC1 -2.79%
NS(=O)(=O)c1ccc(N2C(=O)C3C4CC(C(Br)C4Br)C3C2=O)cc1 (stereo not drawn) 4.73%
O=C1C(Cl)=C(N2CCOCC2)C(=O)N1c1ccccc1 -17.1%
CCn1c(CN2C(=O)CSc3ccccc32)n[nH]c1=S -18.9%
CNC(=O)NC(=O)CSc1nnc(-c2ccc(F)cc2)n1CC1CCCO1 (stereo not drawn) -8.1%
CCOC(=O)Nc1ccc2c(c1)N(C(=O)CN1CCN3CCCC3C1)c1ccccc1CC2 (stereo not drawn) -1.68%
CCCCN1C(N)=NC[C@@H]1Cc1ccccc1 13.2%

inhibition, active:
C(=N/Nc1cc(N2CCOCC2)nc(N2CCOCC2)n1)/c1ccccc1 76.5%
CC1CC(=S)Nc2ccccc2N1Cc1ccccc1 (stereo not drawn) 41.4%
c1ccc(C[C@H]2CNCCN2CCC23CC4CC(CC(C4)C2)C3)cc1 47.5%
CC1=NN(c2ccc(Cl)c(C(=O)O)c2)C(=O)/C1=C/c1ccc(-c2ccccc2[N+](=O)[O-])o1 42.9%
COc1ccc(/C=C2/C(=O)N(c3ccccc3)N=C2C)c(OC)c1 80.1%
CCOC(=O)C1CCN(C(=O)c2cccc(S(=O)(=O)N(CC)c3ccccc3)c2)CC1 45.2%
